# Laboratory results from PubChem BioAssay AID651560 (Sanford-Burnham Center for Chemical Genomics, 2012).
# In all, about 360,000 compounds went through this assay and about 820 (0.23%) were called active. Shown is part of a subset that was picked to be rich in actives. A number with no mark means an inactive call.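 The calls were made as follows: active = compounds that cut the enzyme signal by at least half of the control window in the single-dose screen; inactive = the rest.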
# Target: Low molecular weight phosphotyrosine protein phosphatase (Homo sapiens) (UniProt P24666)
# Sequence (P24666 whole entry, looked up): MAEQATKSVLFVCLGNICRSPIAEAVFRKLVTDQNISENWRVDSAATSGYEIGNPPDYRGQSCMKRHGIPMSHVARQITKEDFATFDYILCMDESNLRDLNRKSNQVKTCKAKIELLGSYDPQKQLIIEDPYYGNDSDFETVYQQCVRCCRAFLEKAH
# Assay: inhibition of human LMPTP-A enzyme – biochemical, fluorescence intensity, uHTS, primary screen (AID 651560);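 also: plate controls were DMSO wells with enzyme plus substrate for no effect and substrate without enzyme for full effect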
# Conditions: recombinant LMPTP-A, OMFP fluorogenic substrate, at 20 µM, active compounds read high
# Method in brief: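 Assay system: LMPTP-A phosphatase enzyme | Input: 0.625 nM enzyme | Also added: Fluorogenic phosphatase substrate OMFP at 400 µM final | Compound dosing: One test concentration per compound, 20 µM, with 3% DMSO overall | Schedule: 50 min enzyme reaction at room temperature, protected from light | Signal: Fluorescence intensity | Benchmarks: no-enzyme and uninhibited controls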
row,Compound,inhibition
1,Cc1sc2ncnc(SCC(=O)Nc3ccc(CN4CCCC4)cc3)c2c1C,23.7%
2,COc1cccc(N(C(=O)c2ccn[nH]2)C2(C(=O)Nc3c(C)cccc3C)CCCCC2)c1,-0.749%
3,CCN1C(=O)C(=O)N(CC(=O)Nc2cc(C)ccc2C)C1=O,-0.207%
4,Cc1ccc(O/C=C2\OC(=O)c3ccccc32)cc1,-1.45%
5,Cc1cccc(OCC(O)CN2CCN(CCN3C(=O)c4cccc5cccc(c45)C3=O)CC2)c1C (configuration not stated),8.73%
6,Cc1c(CCC(=O)O)c(=O)oc2c(C)c(OCc3ccccc3Cl)ccc12,86.6% (active)
7,COCCNc1nc(NCc2ccc(NC(C)=O)cc2)c2sccc2n1,51.4% (active)
8,CC(Oc1ccc(F)cc1F)C(=O)/C=C/N(C)C (configuration not stated),0.234%
9,CN(CC(=O)Nc1ccc(Cl)cc1)C(=O)CNC(=O)c1ccc2ccccc2c1,0.862%
10,C=CCn1c(=O)n(C)c2c(=O)n(C)c(=O)n(C)c21,0.217%
11,COC(=O)c1sc(C(F)(F)F)c(-c2ccccc2)c1S(=O)(=O)N(C)C,-0.149%
12,O=C(NNC(=O)c1ccc2ccccc2c1)c1ccc(Cl)cc1,49.6% (active)
13,COc1ccc(Cc2cc(-c3ccc(F)cc3)n[nH]c2=O)cc1,0.445%
14,NS(=O)(=O)c1ccc(CCNC(=O)COC(=O)COc2cccc(C(F)(F)F)c2)cc1,-0.314%
15,CCOCCCNC(=O)C(NC(=O)Cc1c[nH]c2ccccc12)c1ccc(OC)cc1 (configuration not stated),-1.16%
16,Nc1ccc2nc3c(=O)[nH]c(=S)[nH]c3nc2c1,85% (active)
17,COc1ccc(NC(=O)Nc2ccc3c(c2)C(=O)N([C@H](C)CO)C[C@H](C)[C@@H](CN(C)C(=O)Nc2ccc4c(c2)OCO4)O3)cc1,0.628%
18,COc1cccc(CNC(=O)C(=O)NCCC2CCCCN2S(=O)(=O)c2ccc(C)cc2)c1 (configuration not stated),0.141%
19,O=C(Nc1cc2c3c(c1)C1CCCC1CN3CC1CCCC21)c1ccc([N+](=O)[O-])cc1 (configuration not stated),2.81%

row,Compound,inhibition
1,Cn1c(=O)[nH]c(=O)c2c1nc(NCCCn1ccnc1)n2Cc1cccc(Br)c1,-1.82%
2,O=C1COc2c1ccc(O)c2O,2.2%
3,CC(C)(C)S(=O)(=O)c1ccccc1-c1noc(-c2ccccc2)c1C(N)=O,-0.802%
4,C=CCOc1cccc(C2C(C(=O)c3ccc(C)o3)=C(O)C(=O)N2c2nnc(C)s2)c1 (configuration not stated),0.72%
5,Cc1ncc([N+](=O)[O-])n1CCOC(=O)c1ccc(Br)cc1,-0.676%
6,O=S(=O)(NN=C1CCCCCCC1)c1ccc(Br)cc1,0.285%
7,C=CCn1c(Oc2ccc(C(=O)OC)cc2)nc2c1c(=O)n(C)c(=O)n2C,-1.9%
8,NNC(=O)c1cccc(COCC(F)(F)C(F)F)c1,-2.64%
9,CCN(c1ccc2c(c1)OCO2)S(=O)(=O)c1cc(Br)cc2c1N(C(=O)C1CC1)CC2,3.91%
10,O=C(CCN1C(=O)c2ccncc2C1=O)Nc1ccc2c(c1)OCCO2,0.479%
11,O=C(Cn1c(=O)n(Cc2ccco2)c(=O)c2ccccc21)NCC1CCCO1 (configuration not stated),-0.056%
12,CCOP(=O)(OCC)C(Nc1cccc(C)c1)c1ccc(F)cc1 (configuration not stated),0.494%
13,FC(F)(F)c1ccc2c3n(nc2c1)CCN=C3c1ccc(Cl)cc1,-0.582%
14,COC(=O)C(C)C1Sc2ccccc2NC1=O (configuration not stated),0.652%
15,CCN(c1ccccc1)S(=O)(=O)c1cc2c(cc1C)n(C)c(=O)c(=O)n2C,0.0122%
16,COc1ccc(NC(=O)CN2C(=O)CSC2=O)cc1,-1.92%
17,CCC1CCCCN1C(=O)CSc1nc(C)cc(C)n1 (configuration not stated),-0.356%
18,O=C(O)COCC(=O)NCc1csc2ccc(Cl)cc12,-1.97%
19,O=c1ccc2cc(S(=O)(=O)N3CCN(c4ccccc4)CC3)ccc2o1,-2.32%

row,Compound,inhibition
1,O=C1c2ccccc2C(Nc2ccc3c(c2)OCCO3)N1Cc1ccco1 (configuration not stated),0.866%
2,CCOc1ccccc1NC(=O)C1CCCN(C(=O)Nc2ccccc2)C1 (configuration not stated),-1.09%
3,CCN1CCN(c2ccc(S(=O)(=O)N3CCCCC3)cc2NC(=O)Cc2c(Cl)cccc2Cl)CC1,1.2%
4,CCOc1ccc(-c2nc(N)ncc2-c2ccccc2OC)c(O)c1,53.5% (active)
5,CCC(C)c1ccccc1NC(=O)CN(C)CC(=O)Nc1ccccc1SC (configuration not stated),-7.1%
6,O=C(Cn1cnc2c(nnn2-c2ccccc2)c1=O)N1CCC(Cc2ccccc2)CC1,1.23%
7,Cn1c(=O)c2c(ncn2CC(=O)N/N=C/c2cn[nH]c2-c2ccc(F)cc2)n(C)c1=O,-0.239%
8,COc1ccc(Br)cc1/C=N/Nc1ccc(S(=O)(=O)Nc2ccccc2C(=O)O)cc1[N+](=O)[O-],71.1% (active)
9,COc1cc(Cl)c(C)cc1NC(=O)[C@@H]1CCCN1C(=O)c1cccs1,-1.01%
10,Cc1ccc(S(=O)(=O)N2[C@@H](c3ccc(Br)cc3)C(C(=O)O)=C[C@H]2CC2CCCC2)cc1,0.284%
11,COCCCNC(=O)C1CC(=O)N(CCc2ccccc2)C1 (configuration not stated),-0.151%
12,COc1cc(N2C(=O)c3ccccc3C2=O)c(Cl)cc1C(=O)OCC(=O)N1CCOCC1,0.755%
13,CCN(CC)C(=O)CS(=O)CC(=O)Nc1cc(OCCOC)c(Cl)cc1Cl (configuration not stated),-0.0342%
14,O=C(CC(=O)N/N=C\c1cccc(Cl)c1Cl)NCc1ccccc1,-1.17%
15,O=C(Nc1cccnc1)c1cc2cc(Br)ccc2oc1=O,45.7%
16,Cc1c(Nc2nc3ccccc3nc2NS(=O)(=O)c2cccs2)c(=O)n(-c2ccccc2)n1C,-0.947%
17,Cn1c2ccccc2c(=O)c2c(=O)n(Cc3ccco3)c(COc3ccccc3)nc21,69% (active)
18,CC1CCCC(C)N1C(=O)COC(=O)c1ccccc1C(=O)c1ccccc1 (configuration not stated),-1.53%
19,CCOC(=O)Cc1cc(=O)[nH]c(/N=C(\N)Nc2ccc(OC)cc2)n1,-0.31%
